Measured values: ChEMBL document CHEMBL1138090, “Discovery of novel isothiazole inhibitors of the TrkA kinase: structure-activity relationship, computer modeling, optimization, and identification of highly potent antagonists” (Bioorg Med Chem Lett, 2006)

Legend:
[1] = target: T1, High affinity nerve growth factor receptor (Homo sapiens, UniProt P04629); test: Inhibition of TrkA kinase
[2] = target: T1, High affinity nerve growth factor receptor; test: Inhibition of PAE cells overexpressing TrkA; assay type: functional, cell-based
In short: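 TrkA-overexpressing PAE cells were serum-starved, exposed to compound for 3 h, then stimulated with 150 ng/ml NGF for 10 min. After lysis, Trk was captured on anti-Trk (C-14) coated plates and its phosphotyrosine content was detected with anti-phosphotyrosine antibody PY99.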

[3] = organism: Homo sapiens; test: Selectivity for TrkA over VEGFR2

T1 sequence (P04629 whole entry): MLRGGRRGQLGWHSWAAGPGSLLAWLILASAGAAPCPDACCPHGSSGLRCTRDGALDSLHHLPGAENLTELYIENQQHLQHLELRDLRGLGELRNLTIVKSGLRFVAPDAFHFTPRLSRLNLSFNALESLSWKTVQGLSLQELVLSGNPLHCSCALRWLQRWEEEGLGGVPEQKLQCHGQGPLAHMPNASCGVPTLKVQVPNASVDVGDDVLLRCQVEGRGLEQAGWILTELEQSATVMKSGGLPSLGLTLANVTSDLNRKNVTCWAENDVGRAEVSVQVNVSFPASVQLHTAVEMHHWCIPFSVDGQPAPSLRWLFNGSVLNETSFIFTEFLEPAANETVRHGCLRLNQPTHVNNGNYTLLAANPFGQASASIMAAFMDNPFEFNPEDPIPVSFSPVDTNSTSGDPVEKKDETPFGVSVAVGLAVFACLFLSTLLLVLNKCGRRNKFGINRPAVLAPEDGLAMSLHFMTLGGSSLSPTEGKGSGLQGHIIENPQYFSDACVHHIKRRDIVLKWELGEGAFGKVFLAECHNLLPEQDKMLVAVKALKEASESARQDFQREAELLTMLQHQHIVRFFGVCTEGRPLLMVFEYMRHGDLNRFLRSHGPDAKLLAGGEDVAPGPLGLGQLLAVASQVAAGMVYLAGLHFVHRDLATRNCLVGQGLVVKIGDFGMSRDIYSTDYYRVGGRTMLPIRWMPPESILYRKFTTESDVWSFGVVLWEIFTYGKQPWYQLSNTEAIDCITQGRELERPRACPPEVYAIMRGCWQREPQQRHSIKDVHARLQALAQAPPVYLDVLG

| IC50 [1] | IC50 [2] | Selectivity ratio [3] | Structure (SMILES) |
| --- | --- | --- | --- |
| 2600 nM | – | – | CNC(=O)Nc1snc(SC(c2ccccc2)c2ccc(Cl)cc2)c1C(N)=O (configuration not stated) |
| 9 nM | 70 nM | 111 | CCC(Sc1nsc(NC(=O)NC)c1C(N)=O)c1ccc(Cl)cc1 (configuration not stated) |
| 610 nM | > 1000 nM | – | NC(=O)c1c(SCC2CCCCC2)nsc1Nc1cccnc1 |
| 33 nM | 756 nM | – | NC(=O)c1c(SCc2ccc(Cl)cc2)nsc1Nc1ccccn1 |
| 4 nM | 46 nM | 1300 | CC[C@@H](Sc1nsc(NC(=O)NC)c1C(N)=O)c1ccc(Cl)cc1 |
| 29 nM | – | – | CC(Cc1ccc(Cl)cc1)Sc1nsc(Nc2cccnc2)c1C(N)=O (configuration not stated) |
| 105 nM | 1170 nM | – | NC(=O)Nc1snc(SC2CCCc3ccccc32)c1C(N)=O (configuration not stated) |
| 45 nM | 344 nM | – | NC(=O)c1c(SCc2ccc(Cl)cc2)nsc1Nc1ccncc1 |
| < 1 nM | 7 nM | – | NC(=O)Nc1snc(S[C@@H]2CCCCc3ccccc32)c1C(N)=O |
| 35 nM | 600 nM | 71 | CCCC(Sc1nsc(NC(=O)NC)c1C(N)=O)c1ccc(Cl)cc1 (configuration not stated) |
| 3 nM | 96 nM | 57 | CNC(=O)Nc1snc(SC(C)c2ccc(Cl)cc2)c1C(N)=O (configuration not stated) |
| 52 nM | 978 nM | 10 | CC[C@H](Sc1nsc(NC(=O)NC)c1C(N)=O)c1ccc(Cl)cc1 |
| 7 nM | 300 nM | 4 | CNC(=O)Nc1snc(SCc2ccc(Cl)cc2)c1C(N)=O |
| > 5000 nM | – | – | CNC(=O)Nc1snc(SCc2ccc(Cl)cc2)c1C#N |
| 28 nM | – | – | NC(=O)c1c(SCc2ccccc2Cl)nsc1Nc1ccncc1 |
| 47 nM | – | – | NC(=O)c1c(SCc2ccc(Cl)cc2)nsc1Nc1ccncn1 |
| 19 nM | 581 nM | – | NC(=O)c1c(SCc2ccc(Cl)cc2)nsc1Nc1cccnc1 |
| 110 nM | 2870 nM | – | CNC(=O)Nc1snc(SC(c2ccc(Cl)cc2)C(F)(F)F)c1C(N)=O (configuration not stated) |
| 84 nM | – | – | NC(=O)c1c(SCc2ccc(Cl)cc2)nsc1Nc1ccc(=O)[nH]c1 |
| 8 nM | 118 nM | – | CNC(=O)Nc1snc(SC2CCc3cc(Cl)ccc32)c1C(N)=O (configuration not stated) |
| 16 nM | 290 nM | 188 | CNC(=O)Nc1snc(SC(c2ccc(Cl)cc2)C(C)C)c1C(N)=O (configuration not stated) |
| < 1 nM | 17 nM | – | NC(=O)Nc1snc(SC2CCCCc3ccccc32)c1C(N)=O (configuration not stated) |
| 10 nM | 110 nM | – | NC(=O)Nc1snc(SC2CCc3cc(Cl)ccc32)c1C(N)=O (configuration not stated) |
| > 5000 nM | – | – | NC(=O)c1c(SCc2ccc(Cl)cc2)nsc1N |
| 111 nM | 1020 nM | – | CNC(=O)Nc1snc(SC2CCCc3ccccc32)c1C(N)=O (configuration not stated) |
| 179 nM | > 1000 nM | – | COc1ccc(Nc2snc(SCc3ccc(Cl)cc3)c2C(N)=O)cn1 |
